Laboratory results reported in ChEMBL document CHEMBL1121966, “(2R*,3S*)-1-[125I]Iodo-2,3-bis(4-hydroxyphenyl)pentane ([125I]iodonorhexestrol) and (2R*,3S*)-1-[77Br]Bromo-2,3-bis(4-hydroxyphenyl)pentane ([77Br]bromonorhexestrol), two gamma-emitting estrogens that show receptor-mediated uptake by target tissues in vivo” (1982).

Columns and labels:
[1] = Thyroid/blood distribution ratio was determined in immature female rats at 1 hr; type: functional
Method in brief: (§1)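 Immature (25 day) female Sprague-Dawley rats (ca. 50 g) were dosed iv (jugular or tail vein) in ethanol plus 0.9% NaCl/rat serum (1:1). Doses were 2 μCi of [125I]iodonorhexestrol (≤15 pmol/dose), or 2 μCi each of [77Br]bromonorhexestrol (≤1.25 pmol/dose) and 16α-[125I]iodoestradiol (2 pmol/dose). Rats were killed at 1, 3 or 6 h; blood and tissues were weighed and γ-counted. Thyroid weight assumed 0.005 g/100 g body weight. Mean ± SD.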

[2] = species on record: Rattus norvegicus; test: Percent injected dose per gram liver at 1 hr with unlabeled estradiol; type: functional
Method in brief: (§2)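 Same iv biodistribution in immature female rats, killed at 1 h, with unlabeled estradiol coinjected to block receptor uptake: 9 μg with [125I]iodonorhexestrol (3 rats), 18 μg with the [77Br]bromonorhexestrol/16α-[125I]iodoestradiol pair (5 rats). Tissue and blood radioactivity were counted as % injected dose/g and tissue-to-blood ratio.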

[3] = Spleen/blood distribution ratio was determined immature female rats at 1 hr; type: functional; method in brief: as §1
[4] = Uterus/blood distribution ratio was measured in immature female rats at 1 hr; type: functional; method in brief: as §1
[5] = species on record: Rattus norvegicus; test: Percent injected dose per gram blood at 1 hr with unlabeled estradiol; type: functional
Method in brief: (§3)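 Immature (25-day, ca. 50 g) Sprague-Dawley female rats received an iv injection (jugular or tail vein) of HPLC-purified tracer in ethanol plus 0.9% NaCl/rat serum 1:1. Doses were 2 μCi [125I]iodo tracer (≤15 pmol), or 2 μCi [77Br]bromo tracer (≤1.25 pmol) with 2 μCi 16α-[125I]iodoestradiol. Animals were killed at 1 h; blood and tissues were weighed and γ-counted. Blocking: coinjected unlabeled estradiol, 9 μg (iodo) or 18 μg (bromo). Mean ± SD.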

[6] = Liver/blood distribution ratio was determined in immature female rats at 1 hr with unlabeled estradiol; type: functional; method in brief: as §3
[7] = Thyroid/blood distribution ratio was determined in immature female rats at 1 hr with unlabeled estradiol; type: functional; method in brief: as §2
[8] = Muscle/blood distribution ratio was determined immature female rats at 1 hr with unlabeled estradiol; type: functional; method in brief: as §3
[9] = species on record: Rattus norvegicus; test: Percent injected dose per gram spleen at 1 hr; type: functional; method in brief: as §1
[10] = species on record: Rattus norvegicus; test: Percent injected dose per gram Muscle at 1 hr with unlabeled estradiol; type: functional; method in brief: as §3
[11] = Esophagus/blood distribution ratio was determined in immature female rats at 1 hr with unlabeled estradiol; type: functional; method in brief: as §3
[12] = species on record: Rattus norvegicus; test: Percent injected dose per gram thyroid at 1 hr; type: functional, Thyroid gland; method in brief: as §1
[13] = species on record: Rattus norvegicus; test: Percent injected dose per gram blood at 1 hr; type: functional; method in brief: as §3
[14] = Tissue/blood distribution ratio was measured in immature female rats at 1 hr; type: functional; method in brief: as §1
[15] = Lung/blood distribution ratio was determined in immature female rats at 1 hr with unlabeled estradiol; type: functional; method in brief: as §3
[16] = species on record: Rattus norvegicus; test: Percent injected dose per gram lung at 1 hr with unlabeled estradiol; type: functional; method in brief: as §2
[17] = species on record: Rattus norvegicus; test: Percent injected dose per gram kidney at 1 hr; type: functional; method in brief: as §3
[18] = species on record: Rattus norvegicus; test: Percent injected dose per gram Uterus at 1 hr; type: functional; method in brief: as §3
[19] = Tissue/blood distribution ratio was measured in immature female rats at 1h, unlabeled estradiol (18 microg) coinjected; type: functional
Method in brief: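 Immature female rats given iv [77Br]bromonorhexestrol with 16α-[125I]iodoestradiol (2 μCi each) plus 18 μg unlabeled estradiol coinjected; killed at 1 h. Tissue and blood were weighed and counted, and tissue-to-blood radioactivity ratios were computed; 5 animals, mean ± SD.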

[20] = Ovary/blood distribution ratio was determined in immature female rats at 1 hr with unlabeled estradiol; type: functional; method in brief: as §3
[21] = Uterus/blood distribution of compound was measured in immature female rats at 1 hr with unlabeled estradiol; type: functional; method in brief: as §2
[22] = species on record: Rattus norvegicus; test: Percent injected dose per gram Muscle at 1 hr; type: functional; method in brief: as §3
[23] = species on record: Rattus norvegicus; test: Percent injected dose per gram esophagus at 1 hr with unlabeled estradiol; type: functional; method in brief: as §3
[24] = species on record: Rattus norvegicus; test: Percent injected dose per gram spleen at 1 hr with unlabeled estradiol; type: functional; method in brief: as §2
[25] = Spleen/blood distribution ratio was determined in immature female rats at 1 hr with unlabeled estradiol; type: functional
[26] = Esophagus/blood distribution ratio was determined in immature female rats at 1 hr; type: functional; method in brief: as §3
[27] = species on record: Rattus norvegicus; test: Percent injected dose per gram Ovaries at 1 hr; type: functional; method in brief: as §3
[28] = species on record: Rattus norvegicus; test: Percent injected dose per gram lung at 1 hr; type: functional; method in brief: as §1
[29] = species on record: Rattus norvegicus; test: Percent injected dose per gram thyroid at 1 hr with unlabeled estradiol; type: functional, Thyroid gland; method in brief: as §2
[30] = species on record: Rattus norvegicus; test: Percent injected dose per gram esophagus at 1 hr; type: functional; method in brief: as §3
[31] = Lung/blood distribution ratio was determined in immature female rats at 1 hr; type: functional; method in brief: as §3
[32] = Kidney/blood distribution ratio was determined in immature female rats at 1 hr; type: functional; method in brief: as §3
[33] = Kidney/blood distribution ratio was determined in immature female rats at 1 hr with unlabeled estradiol; type: functional; method in brief: as §3
[34] = Ovary/blood distribution ratio was determined in immature female rats at 1 hr; type: functional; method in brief: as §3
[35] = Solvolytic stability of compound was measured relative to p-hydroxyphenethyl bromide; type: functional, Rattus norvegicus
[36] = species on record: Rattus norvegicus; test: Percent injected dose per gram liver at 1 hr; type: functional; method in brief: as §1
[37] = Liver/blood distribution ratio was determined in immature female rats at 1 hr; type: functional; method in brief: as §3
[38] = species on record: Rattus norvegicus; test: Percent injected dose per gram kidney at 1 hr with unlabeled estradiol; type: functional; method in brief: as §3
[39] = species on record: Rattus norvegicus; test: Percent injected dose per gram Uterus at 1 hr with unlabeled estradiol.; type: functional; method in brief: as §3
[40] = species on record: Rattus norvegicus; test: Percent injected dose per gram Ovaries at 1 hr with unlabeled estradiol; type: functional; method in brief: as §3

CC[C@H](c1ccc(O)cc1)[C@@H](CI)c1ccc(O)cc1
Ratio [1]: 494.8 | Injected dose [2]: 2.5% | Ratio [3]: 0.9 | Ratio [4]: 11.3 | Injected dose [5]: 1.5% | Ratio [6]: 1.6 | Ratio [7]: 278.4 | Ratio [8]: 1.9 | Injected dose [9]: 1.2% | Injected dose [10]: 2.7% | Ratio [11]: 3.6 | Injected dose [12]: 619% | Injected dose [13]: 1.3% | Ratio [14]: 1 | Ratio [15]: 1.2 | Injected dose [16]: 1.8% | Injected dose [17]: 1.8% | Injected dose [18]: 15.7% | Ratio [19]: 1 | Ratio [20]: 3.2 | Ratio [21]: 3.3 | Injected dose [22]: 1.6% | Injected dose [23]: 5.4% | Injected dose [24]: 1.3% | Ratio [25]: 0.9 | Ratio [26]: 6.3 | Injected dose [27]: 4.8% | Injected dose [28]: 1.4% | Injected dose [29]: 474.5% | Injected dose [30]: 8.3% | Ratio [31]: 1.1 | Ratio [32]: 1.4 | Ratio [33]: 1.2 | Ratio [34]: 3.7 | 1/krel [35]: 0.71 | Injected dose [36]: 2% | Ratio [37]: 1 | Injected dose [38]: 1.9% | Injected dose [39]: 4.9% | Injected dose [40]: 4.9%
